What was measured:
[1] = Plasma concentration in C57BL/6 mouse at 10 mg/kg, po after 2 hrs; format: ADME, organism-based; design: dose 10 mg/kg, route oral
[2] = molecular target: T1, Leukotriene B4 receptor 2 (Homo sapiens) (UniProt Q9NPC1); test: Inhibition of BLT2 (unknown origin) at 10 uM relative to control
T1 sequence (whole entry): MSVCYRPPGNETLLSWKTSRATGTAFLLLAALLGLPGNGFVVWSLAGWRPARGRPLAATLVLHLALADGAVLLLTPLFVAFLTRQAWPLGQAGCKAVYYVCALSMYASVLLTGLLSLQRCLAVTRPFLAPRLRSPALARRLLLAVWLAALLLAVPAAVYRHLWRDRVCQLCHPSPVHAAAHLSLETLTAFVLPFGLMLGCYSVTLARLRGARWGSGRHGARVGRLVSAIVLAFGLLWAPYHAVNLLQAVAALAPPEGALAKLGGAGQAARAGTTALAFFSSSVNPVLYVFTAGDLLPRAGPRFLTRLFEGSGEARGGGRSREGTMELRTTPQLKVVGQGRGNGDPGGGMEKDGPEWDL

[3] = Plasma concentration in C57BL/6 mouse at 1 mg/kg, po after 2 hrs; format: ADME, organism-based; design: dose 1 mg/kg, route oral
[4] = molecular target: T2, Arachidonate 5-lipoxygenase-activating protein (Homo sapiens, UniProt P20292); test: Displacement of [125I]-L-691831 from human FLAP expressed in insect SF9 cell membranes after 2 hrs by Topcount analysis
T2 sequence (P20292 whole entry): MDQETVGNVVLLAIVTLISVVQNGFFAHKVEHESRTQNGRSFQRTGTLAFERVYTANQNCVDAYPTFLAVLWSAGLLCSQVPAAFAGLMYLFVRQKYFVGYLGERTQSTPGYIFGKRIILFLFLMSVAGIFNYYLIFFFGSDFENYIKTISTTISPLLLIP

[5] = Volume of distribution at steady state in cynomolgus monkey at 1 mg/kg, iv and 10 mg/kg, po; format: ADME, organism-based, Macaca fascicularis; conditions: in vivo, read-out: Vdss
Summary of the method: (§1)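 iv 1 mg/kg in 70 % PEG; po 10 mg/kg as suspension in 0.5 % methyl cellulose/0.015 % Tween. Blood sampled at 11 timepoints (0, 5, 15, 30 min, 1, 2, 4, 6, 8, 12, 24 h) per dose; mean of n = 3. Clearance expressed as percent of hepatic blood flow.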

[6] = Oral bioavailability in cynomolgus monkey at 10 mg/kg; format: ADME, organism-based, Macaca fascicularis; conditions: in vivo; summary of the method: as §1
[7] = molecular target: T3, Leukotriene A-4 hydrolase (Homo sapiens) (UniProt P09960); test: Inhibition of LTA4 hydrolase (unknown origin) at 10 uM relative to control
T3 sequence (whole entry): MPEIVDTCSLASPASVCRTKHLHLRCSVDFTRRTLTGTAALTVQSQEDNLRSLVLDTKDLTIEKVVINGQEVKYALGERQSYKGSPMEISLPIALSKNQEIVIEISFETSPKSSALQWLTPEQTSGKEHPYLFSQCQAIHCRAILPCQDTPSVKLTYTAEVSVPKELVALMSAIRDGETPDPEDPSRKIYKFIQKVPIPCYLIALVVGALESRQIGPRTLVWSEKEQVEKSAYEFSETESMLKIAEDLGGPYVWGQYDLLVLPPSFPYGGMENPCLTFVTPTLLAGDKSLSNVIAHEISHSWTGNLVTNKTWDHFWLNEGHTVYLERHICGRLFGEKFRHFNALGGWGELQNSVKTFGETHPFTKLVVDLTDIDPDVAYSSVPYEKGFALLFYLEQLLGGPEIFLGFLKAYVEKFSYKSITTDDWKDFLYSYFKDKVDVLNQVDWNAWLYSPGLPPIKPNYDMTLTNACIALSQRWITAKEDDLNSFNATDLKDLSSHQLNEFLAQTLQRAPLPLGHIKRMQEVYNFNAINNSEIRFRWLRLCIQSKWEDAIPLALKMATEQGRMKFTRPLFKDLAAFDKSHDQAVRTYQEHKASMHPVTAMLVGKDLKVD

[8] = Volume of distribution at steady state in dog at 1 mg/kg, iv and 10 mg/kg, po; format: ADME, organism-based, Canis lupus familiaris; conditions: in vivo, read-out: Vdss; summary of the method: as §1
Cytochrome P450 3A4 = Cytochrome P450 3A4 (Homo sapiens, UniProt P08684); test: Inhibition of CYP3A4 in human liver microsomes using midazolam as substrate preincubated for 10 mins followed by NADPH addition measured after 6 mins; format: ADME
Summary of the method: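 Human liver microsomes (0.05 mg/mL protein) with cocktail substrates: 4 µM diclofenac (2C9), 3 µM dextromethorphan (2D6), 2.5 µM midazolam (3A4). Compound in 0.1 M potassium phosphate pH 7.4 preincubated 10 min at 37 °C; NADPH added, reaction 6 min at 37 °C.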

[9] = Oral bioavailability in rat at 10 mg/kg; format: ADME, organism-based; conditions: in vivo; summary of the method: as §1
[10] = Plasma concentration in C57BL/6 mouse at 100 mg/kg, po after 2 hrs; format: ADME, organism-based; design: dose 100 mg/kg, route oral
[11] = Plasma concentration in C57BL/6 mouse at 30 mg/kg, po after 2 hrs; format: ADME, organism-based; design: dose 30 mg/kg, route oral
[12] = molecular target: Leukotriene B4 receptor 1 (Homo sapiens) (UniProt Q15722); test: Inhibition of BLT1 (unknown origin) at 10 uM relative to control
Mus musculus [13] = test: In vivo inhibition of FLAP in po dosed C57BL/6 mouse assessed as reduction of LTB4 production in calcimycin-stimulated whole blood after 2 hrs by ELISA; format: functional, organism-based
Mus musculus [14] = test: In vivo inhibition of FLAP in C57BL/6 mouse assessed as LTB4 production in calcimycin-stimulated whole blood at 3 mg/kg, po after 2 hrs by ELISA (reference value: 100 +/- 13.3%); format: functional; design: scale not given: the % may be the effect or the level left
Canis familiaris = test: Clearance in dog at 1 mg/kg, iv and 10 mg/kg, po relative to hepatic blood flow; format: ADME, organism-based, Canis lupus familiaris, Liver; conditions: in vivo; summary of the method: as §1
[15] = Mean residence time in dog at 1 mg/kg, iv; format: ADME, organism-based, Canis lupus familiaris; design: dose 1 mg/kg, route intravenous; conditions: in vivo; summary of the method: as §1
[16] = Metabolic stability in human liver microsomes at 1 uM preincubated for 10 mins followed by NADPH addition measured over 60 mins by LC/MS analysis relative to hepatic blood flow; format: ADME; conditions: read-out: Stability
Summary of the method: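 Human liver microsomes (1 mg/mL protein) with test compound at 1 µM, preincubated 10 min at 37 °C before adding NADPH. Remaining compound followed over a 0–60 min time course, as duplicate 8-timepoint curves. The slope of ln(% remaining) against time gives clearance, expressed as percent of hepatic blood flow.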

Cytochrome P450 3A4, sequence (P08684 whole entry): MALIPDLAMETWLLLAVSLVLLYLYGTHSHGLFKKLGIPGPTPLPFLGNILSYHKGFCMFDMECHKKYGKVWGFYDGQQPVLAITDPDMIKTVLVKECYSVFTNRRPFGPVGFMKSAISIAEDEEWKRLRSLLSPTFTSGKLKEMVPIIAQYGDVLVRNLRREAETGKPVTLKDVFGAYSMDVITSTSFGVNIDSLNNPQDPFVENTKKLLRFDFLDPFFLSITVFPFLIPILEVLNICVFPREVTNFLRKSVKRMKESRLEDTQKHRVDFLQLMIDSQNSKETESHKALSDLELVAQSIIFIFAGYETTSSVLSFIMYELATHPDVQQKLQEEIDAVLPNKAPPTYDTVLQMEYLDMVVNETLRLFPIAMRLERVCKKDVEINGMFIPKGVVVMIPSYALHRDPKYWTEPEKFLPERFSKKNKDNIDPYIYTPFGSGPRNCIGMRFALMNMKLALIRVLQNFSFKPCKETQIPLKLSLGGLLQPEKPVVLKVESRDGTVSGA
Leukotriene B4 receptor 1 (Homo sapiens), sequence (Q15722 whole entry): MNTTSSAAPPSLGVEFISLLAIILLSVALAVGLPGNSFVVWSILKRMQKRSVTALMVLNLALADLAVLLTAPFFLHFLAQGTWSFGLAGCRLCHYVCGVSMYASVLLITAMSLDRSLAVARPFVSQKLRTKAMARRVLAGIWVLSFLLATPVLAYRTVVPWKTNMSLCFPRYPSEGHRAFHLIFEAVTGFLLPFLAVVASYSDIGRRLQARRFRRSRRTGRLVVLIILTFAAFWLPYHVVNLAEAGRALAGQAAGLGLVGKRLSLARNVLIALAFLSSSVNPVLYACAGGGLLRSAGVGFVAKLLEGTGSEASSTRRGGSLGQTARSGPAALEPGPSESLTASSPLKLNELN

## CN(C)C(=O)Cn1cc(-c2nc([C@@](C)(c3ccc(-c4cnc(N)nc4)cc3)C3CC3)no2)cn1 [BI 665915]
[1]
  concentration at 2 h: 14.8 µM
[2]
  inhibition: < 50%
[3]
  concentration at 2 h: 1.7 µM
[4]
  IC50: 1.7 nM
[5]
  Vd: 0.5 L/kg
[6]
  bioavailability: 45%
[7]
  inhibition: < 50%
[8]
  Vd: 1.2 L/kg
Cytochrome P450 3A4
  IC50: > 30000 nM
[9]
  bioavailability: 63%
[10]
  concentration at 2 h: 152 µM
[11]
  concentration at 2 h: 20.7 µM
[12]
  inhibition: < 50%
Mus musculus [13]
  inhibition: Dose-dependent effect
Mus musculus [14]
  Activity: 91%
Canis familiaris
  CL: 2.8%
[15]
  MRT: 23 h
[16]
  hepatic extraction ratio at 1 h, 1 µM: 0.33

Source: ChEMBL document CHEMBL3414472, “Synthesis, SAR, and series evolution of novel oxadiazole-containing 5-lipoxygenase activating protein inhibitors: discovery of 2-[4-(3-{(r)-1-[4-(2-amino-pyrimidin-5-yl)-phenyl]-1-cyclopropyl-ethyl}-[1,2,4]oxadiazol-5-yl)-pyrazol-1-yl]-N,N-dimethyl-acetamide (BI 665915)” (J Med Chem, 2015)
